Source: ChEMBL document CHEMBL5247577, “Improved Selective Class I HDAC and Novel Selective HDAC3 Inhibitors: Beyond Hydroxamic Acids and Benzamides” (ACS Med Chem Lett, 2019)

What was measured:
Cytochrome P450 2C9 = Cytochrome P450 2C9 (Homo sapiens, UniProt P11712); experiment: Inhibition of CYP2C9 (unknown origin); type: ADME
[1] = molecular target: T1, Protein deacetylase HDAC6 (Homo sapiens, UniProt Q9UBN7); experiment: Inhibition of human HDAC6
T1 sequence (Q9UBN7 whole entry): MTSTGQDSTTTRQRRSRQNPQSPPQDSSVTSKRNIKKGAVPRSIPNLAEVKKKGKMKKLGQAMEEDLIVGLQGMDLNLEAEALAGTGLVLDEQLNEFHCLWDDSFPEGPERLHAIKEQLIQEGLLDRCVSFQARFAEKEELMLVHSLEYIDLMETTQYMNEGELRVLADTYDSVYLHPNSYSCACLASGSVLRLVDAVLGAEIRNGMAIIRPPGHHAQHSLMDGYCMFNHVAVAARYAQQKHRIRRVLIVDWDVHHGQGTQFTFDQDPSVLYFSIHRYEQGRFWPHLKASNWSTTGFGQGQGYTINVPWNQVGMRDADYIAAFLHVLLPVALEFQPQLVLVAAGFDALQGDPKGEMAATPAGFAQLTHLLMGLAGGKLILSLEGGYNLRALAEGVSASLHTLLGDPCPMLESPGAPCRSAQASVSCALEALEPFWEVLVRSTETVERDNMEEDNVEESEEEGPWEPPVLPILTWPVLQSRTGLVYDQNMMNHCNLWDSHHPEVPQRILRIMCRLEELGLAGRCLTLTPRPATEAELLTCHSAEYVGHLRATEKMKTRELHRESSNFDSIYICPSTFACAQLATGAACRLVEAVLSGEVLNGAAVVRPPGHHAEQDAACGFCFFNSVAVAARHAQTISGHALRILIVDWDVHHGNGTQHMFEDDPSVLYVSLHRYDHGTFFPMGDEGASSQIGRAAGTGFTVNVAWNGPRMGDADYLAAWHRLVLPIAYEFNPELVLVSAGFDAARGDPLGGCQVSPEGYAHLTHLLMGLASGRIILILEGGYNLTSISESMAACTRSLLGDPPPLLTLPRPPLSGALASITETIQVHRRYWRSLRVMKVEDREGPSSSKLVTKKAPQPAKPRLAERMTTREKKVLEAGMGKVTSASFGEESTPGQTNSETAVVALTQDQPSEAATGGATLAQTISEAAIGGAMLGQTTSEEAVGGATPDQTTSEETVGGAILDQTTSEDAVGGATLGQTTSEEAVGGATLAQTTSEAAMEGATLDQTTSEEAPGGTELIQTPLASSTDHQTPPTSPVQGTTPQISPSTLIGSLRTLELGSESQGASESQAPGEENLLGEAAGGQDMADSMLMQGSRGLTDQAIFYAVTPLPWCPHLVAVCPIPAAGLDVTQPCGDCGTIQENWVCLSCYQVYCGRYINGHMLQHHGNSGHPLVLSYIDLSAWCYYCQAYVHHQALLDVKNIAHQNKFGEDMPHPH

[2] = Unbound fraction in human plasma; type: ADME, cell-free
[3] = molecular target: T2, Voltage-gated inwardly rectifying potassium channel KCNH2 (Homo sapiens, UniProt Q12809); experiment: Inhibition of hERG potassium channel incubated for 4 hrs by fluorescence polarization assay; type: toxicity
Cytochrome P450 2D6 = Cytochrome P450 2D6 (Homo sapiens, UniProt P10635); experiment: Inhibition of CYP2D6 (unknown origin); type: ADME
[4] = molecular target: T2, Voltage-gated inwardly rectifying potassium channel KCNH2; experiment: Inhibition of hERG by patch clamp assay; type: toxicity
[5] = Half life in NMRI mouse plasma at 20 mg/kg, po or 2 mg/kg, iv by LC/MS/MS analysis; type: ADME, organism-based
Outline: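 Compound dosed as the tartrate salt. Oral doses were 20 mg/kg in mouse, 10 mg/kg in rat and 5 mg/kg in minipig.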

T2 sequence (Q12809 whole entry): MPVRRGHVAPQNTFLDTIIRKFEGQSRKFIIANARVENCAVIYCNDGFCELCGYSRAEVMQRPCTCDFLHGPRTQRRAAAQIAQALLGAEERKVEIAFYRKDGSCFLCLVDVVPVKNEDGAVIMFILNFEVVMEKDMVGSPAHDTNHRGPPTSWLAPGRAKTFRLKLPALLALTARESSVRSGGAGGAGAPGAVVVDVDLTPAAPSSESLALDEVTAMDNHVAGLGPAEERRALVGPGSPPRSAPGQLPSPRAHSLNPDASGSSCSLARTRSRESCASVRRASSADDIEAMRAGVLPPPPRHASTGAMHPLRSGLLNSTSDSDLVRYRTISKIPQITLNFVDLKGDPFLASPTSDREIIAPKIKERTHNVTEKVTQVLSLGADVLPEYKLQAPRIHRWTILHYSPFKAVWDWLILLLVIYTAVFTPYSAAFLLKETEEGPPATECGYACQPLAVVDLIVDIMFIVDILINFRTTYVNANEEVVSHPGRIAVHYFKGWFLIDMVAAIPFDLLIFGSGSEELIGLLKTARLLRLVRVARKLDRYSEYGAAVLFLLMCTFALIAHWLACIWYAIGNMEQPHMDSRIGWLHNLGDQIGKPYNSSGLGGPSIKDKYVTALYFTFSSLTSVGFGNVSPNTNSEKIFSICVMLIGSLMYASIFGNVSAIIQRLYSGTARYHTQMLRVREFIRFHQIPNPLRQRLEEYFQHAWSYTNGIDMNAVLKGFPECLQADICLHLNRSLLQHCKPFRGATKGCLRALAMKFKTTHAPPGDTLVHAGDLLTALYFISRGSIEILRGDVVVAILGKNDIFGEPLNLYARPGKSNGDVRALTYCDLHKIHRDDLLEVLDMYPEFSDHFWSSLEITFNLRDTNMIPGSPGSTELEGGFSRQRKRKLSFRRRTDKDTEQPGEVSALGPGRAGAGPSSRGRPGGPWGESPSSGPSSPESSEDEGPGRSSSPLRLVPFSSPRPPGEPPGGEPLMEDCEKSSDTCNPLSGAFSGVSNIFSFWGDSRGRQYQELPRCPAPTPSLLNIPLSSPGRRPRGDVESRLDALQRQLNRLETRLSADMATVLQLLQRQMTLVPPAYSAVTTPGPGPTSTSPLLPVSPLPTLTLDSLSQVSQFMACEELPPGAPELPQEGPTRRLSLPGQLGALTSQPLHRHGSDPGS
Sequence of Cytochrome P450 2D6 (P10635 whole entry): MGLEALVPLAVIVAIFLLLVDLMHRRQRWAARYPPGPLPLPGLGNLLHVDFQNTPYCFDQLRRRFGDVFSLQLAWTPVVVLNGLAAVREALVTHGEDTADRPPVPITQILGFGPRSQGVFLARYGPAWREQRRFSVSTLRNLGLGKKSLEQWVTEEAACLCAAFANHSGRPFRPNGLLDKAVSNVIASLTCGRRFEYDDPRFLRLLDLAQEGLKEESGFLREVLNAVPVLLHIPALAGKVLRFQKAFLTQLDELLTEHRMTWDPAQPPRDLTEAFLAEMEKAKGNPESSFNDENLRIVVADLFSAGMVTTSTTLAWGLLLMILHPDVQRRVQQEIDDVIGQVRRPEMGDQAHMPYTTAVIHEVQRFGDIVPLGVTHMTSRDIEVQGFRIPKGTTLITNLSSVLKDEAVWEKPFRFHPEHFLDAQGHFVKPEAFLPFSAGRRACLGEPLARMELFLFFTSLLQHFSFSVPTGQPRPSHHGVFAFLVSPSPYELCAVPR
Sequence of Cytochrome P450 2C9 (P11712 whole entry): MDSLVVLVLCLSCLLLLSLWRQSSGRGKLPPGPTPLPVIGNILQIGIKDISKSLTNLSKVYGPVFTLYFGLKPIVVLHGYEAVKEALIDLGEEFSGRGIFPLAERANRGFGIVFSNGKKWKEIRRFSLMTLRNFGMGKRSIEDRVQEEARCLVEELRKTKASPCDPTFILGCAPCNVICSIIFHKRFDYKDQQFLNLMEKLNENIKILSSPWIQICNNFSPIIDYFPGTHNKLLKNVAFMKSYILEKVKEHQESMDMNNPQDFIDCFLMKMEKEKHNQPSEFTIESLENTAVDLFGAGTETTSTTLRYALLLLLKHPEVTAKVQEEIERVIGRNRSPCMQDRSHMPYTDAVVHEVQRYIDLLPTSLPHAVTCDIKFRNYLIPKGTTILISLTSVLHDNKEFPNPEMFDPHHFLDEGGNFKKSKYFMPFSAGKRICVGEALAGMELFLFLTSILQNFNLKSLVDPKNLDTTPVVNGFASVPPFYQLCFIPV

## CCC(=O)CCCCC[C@H](NC(=O)C1CN(C)C1)c1ncc(-c2cc3ccccc3nc2OC)o1
Cytochrome P450 2C9
  IC50: > 20 µM
[1]
  IC50: 0.177 µM
[2]
  fraction unbound: 0.018
[3]
  IC50: 3.6 µM
Cytochrome P450 2D6
  IC50: > 20 µM
[4]
  IC50: 10 µM
[5]
  half-life: 3.3 h
